Screening data from PubChem BioAssay.
Sampled rows, rich in hits. Any-hit rate of the full collection: about 1.6%.
TLR9-MyD88 inh: inhibitors of TLR9-MyD88 association in cells, primary screen, cell-based, CHO, BLA complementation, fluorescence | AID 504734, 2011 | CCF4 FRET ratio | inhibition, % at 4.98 µM | hit rate 0.21% among 340,000;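 active = inhibition above the mean over all tested compounds plus 3 SD, cut at about 21% in these data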
ABHD5 PLIN5 PPI: ABHD5-PLIN5 interaction inhibitors, primary screen, cell lysate, split luciferase complementation, luminescence. hit rate 0.78% among 360,000. Split G. princeps luciferase complementation, 4 h. inhibition, % at 4 µM;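 active = inhibition above the mean inhibition across every tested compound plus 3 SD, cut at about 22% in these data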
NOD2 RIPK2 PPI: NOD2-RIPK2 binding disruptors in cells, primary screen, fluorescence, CHO cells, BLA complementation; Receptor-interacting serine/threonine-protein kinase 2 (Homo sapiens), O43353; CCF4 ratio; inhibition, % at 4.98 µM; hit rate 0.38% among 360,000; in the data active = inhibition above about 21%
Target sequence (O43353 whole entry, looked up): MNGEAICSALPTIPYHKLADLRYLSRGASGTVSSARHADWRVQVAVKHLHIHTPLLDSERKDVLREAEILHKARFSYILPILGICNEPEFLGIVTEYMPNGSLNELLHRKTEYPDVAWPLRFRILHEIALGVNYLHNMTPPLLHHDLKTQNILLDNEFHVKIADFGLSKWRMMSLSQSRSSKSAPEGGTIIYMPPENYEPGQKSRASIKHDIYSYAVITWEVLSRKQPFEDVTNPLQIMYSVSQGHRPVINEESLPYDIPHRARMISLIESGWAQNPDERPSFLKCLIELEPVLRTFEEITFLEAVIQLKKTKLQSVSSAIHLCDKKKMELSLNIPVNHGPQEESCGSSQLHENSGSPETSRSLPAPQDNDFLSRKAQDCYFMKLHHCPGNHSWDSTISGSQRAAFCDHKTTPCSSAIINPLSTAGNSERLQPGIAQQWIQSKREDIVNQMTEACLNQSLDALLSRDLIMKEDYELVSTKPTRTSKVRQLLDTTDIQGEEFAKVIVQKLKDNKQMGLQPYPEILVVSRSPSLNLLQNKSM
Dynein cargo inh: inhibitors of GR-EGFP nuclear translocation, primary screen, dynein cargo transport inhibitor project, imaging, high-content, 3617.4 mouse cells. test concentration mostly 20 µM; stimulated with dexamethasone, 1 µM; hits give low values. z-score, hits read low. hit rate 0.47% among 220,000;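 active = plate z-score of nuclear minus cytoplasmic receptor signal below a set negative limit, without overly bright fluorescence or cell loss, cut at about -3.5 in these data, passing the limit was not always enough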;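 also: z-score of nuclear minus cytoplasmic ring GR-EGFP intensity difference per well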
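Schedule: 48 h induction, then 1 h compound, then 30 min agonist, 37 °C. Buffer or medium: tetracycline-free induction medium containing charcoal-stripped FBS. Reagent: 1.0 µM final dexamethasone stimulus. Evaluation: nuclear versus cytoplasmic GR-EGFP signal, averaged per well. Signal: high-content fluorescence imaging after fixation.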
Beta2AR agonist: beta2AR agonists driving receptor internalization, primary screen, cell-based, FAP fluorogen, flow cytometry; Am2.2-beta2AR cells; AID 504454, 2011; hit rate 0.43% among 340,000; response, % (no concentration beside the values); Beta-2 adrenergic receptor (Homo sapiens), P07550;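 active = response above a set limit, near 3 SD of response in nonfluorescent compounds, cut at about 42% in these data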
TLR4 MyD88 comp: inhibitors of TLR4-MyD88 association in cells, primary screen, cell-based, HeLa CL3-4, BLA complementation, FRET ratio; Toll-like receptor 4 (Homo sapiens) + Myeloid differentiation primary response protein …; HeLa CL3-4 TLR4/MyD88 BLA complementation; inhibition, % at 8.4 µM; hit rate 0.18% among 200,000; AID 861, 2007; in the data active = inhibition above about 25%
Dynein inh conf: dynein cargo transport inhibitors, GR-EGFP translocation, confirmation, imaging, high-content imaging, GR-EGFP cells; shares compounds with Dynein cargo inh; 3617.4 GR-EGFP nuclear translocation imaging, dexamethasone-induced; calls only at 20 µM; hit rate 69% among 1,000; AID 463116, 2010;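 active = inhibition of receptor movement into the nucleus at or above a set limit in both runs, with normal cell brightness and cell count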;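 also: dexamethasone at 1 µM final in well for 30 min; nuclear minus cytoplasmic GR-EGFP mean intensity difference in channel 2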
TLR9-MyD88 conf: TLR9-MyD88 association inhibitors, retest, confirmation, cell-based, CHO, BLA complementation, fluorescence, triplicate; shares compounds with TLR9-MyD88 inh; CCF4 FRET ratio; inhibition, % at 4.98 µM; hit rate 51% among 680; AID 540250, 2011;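 active = mean inhibition across three repeats above about 21% taken from the earlier screen, limit read from the data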;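 also: blue over green emission ratio reports constitutive TLR9 MyD88 association via BLA complementation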
BLA counter-1: beta-lactamase reporter inhibitors in CHO cells, artefact control for TLR9-MyD88 binding inhibitor project, cell-based, fluorescence; shares compounds with TLR9-MyD88 inh; CHO-BLA cells, CCF4 FRET ratio, BLA reporter; inhibition, % at 4.98 µM; hit rate 7% among 680;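 active = mean inhibition above a 50% cutoff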;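 also: counterscreen of TLR9-MyD88 hits on CMV-driven BLA in CHO-K1 cells; higher means less blue over green ratio so more BLA blockade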
TLR9 CHO tox: CHO cell viability loss – luminescence, single concentration, cytotoxicity control for TLR9-MyD88 binding inhibitor project. AID 588336, 2011. TLR9-MyD88 CHO cells cytotoxicity. hit rate 39% among 680. inhibition, % at 4.98 µM. shares compounds with TLR9-MyD88 inh; in the data active = inhibition above about 11%
ABHD5 PLIN5 conf: ABHD5-PLIN5 interaction inhibitors, confirmation, biochemical, luminescence; shares compounds with ABHD5 PLIN5 PPI; hit rate 67% among 2,200; AID 651612, 2012; inhibition, % at 4 µM; in the data active = inhibition above about 23%
HNF4 counter: HNF4 dimerization inhibitors, counter-screen for ABHD5-PLIN5 interaction inhibitor project, biochemical, split-luciferase complementation, luminescence | shares compounds with ABHD5 PLIN5 PPI | inhibition, % at 4 µM | hit rate 77% among 2,200 | AID 651674, 2012;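 active = mean inhibition across replicate wells exceeding the computed hit threshold, cut at about 13% in these data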;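 also: light from luciferase halves that rejoin when HNF4 fusion proteins dimerize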
NOD2 RIPK2 conf: NOD2-RIPK2 binding disruptors, retest, confirmation, fluorescence, CHO cells, BLA complementation, triplicate | shares compounds with NOD2 RIPK2 PPI | CCF4 FRET | inhibition, % at 4.98 µM | hit rate 70% among 1,200;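 active = mean inhibition across replicates above a set limit taken from the earlier primary screen, cut at about 21% in these data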
BLA counter-2: hits BLA reporter in NOD2-RIPK2 inhibitor counterscreen | CHO BLA reporter, CCF4 FRET ratio | shares compounds with NOD2 RIPK2 PPI | hit rate 57% among 1,200 | inhibition, % at 4.98 µM;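 active = mean inhibition above the low-control mean inhibition plus three low-control SD, cut at about 11% in these data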
Each line names hits and unclear results; the compound was inactive in the other large screens (follow-up assays come after a bar, where shown).

CN(C)S(=O)(=O)c1ccc(C(=O)OCc2nnc(-c3ccccc3)o2)cc1	none (no result: TLR4 MyD88 comp)
COc1ccc2oc(C(=O)N(Cc3ccco3)Cc3cccs3)c(C)c2c1	none (no result: Dynein cargo inh, TLR4 MyD88 comp)
COc1ccc(CNC(=O)C2Cc3c(-c4ccc5c(c4)OCO5)ccnc3O2)cc1OC (configuration not stated)	none (no result: TLR9-MyD88 inh, Dynein cargo inh, Beta2AR agonist, TLR4 MyD88 comp)
CN(C)CCCN(C(=O)CCOc1ccccc1)c1nc2ccc(F)cc2s1	ABHD5 PLIN5 PPI 31.6, NOD2 RIPK2 PPI 47.1, Dynein cargo inh -3.51 | Dynein inh conf inactive | ABHD5 PLIN5 conf inactive | HNF4 counter 100.5 | NOD2 RIPK2 conf inactive | BLA counter-2 inactive
Cn1c(=O)[nH]c(=O)c2c1nc([N+](=O)[O-])n2Cc1ccccc1	TLR9-MyD88 inh 21.8, ABHD5 PLIN5 PPI 24.3, NOD2 RIPK2 PPI 59.2, Dynein cargo inh -4.89, Beta2AR agonist 66.8 (no result: TLR4 MyD88 comp) | Dynein inh conf active | TLR9-MyD88 conf 25.7 | BLA counter-1 inactive | TLR9 CHO tox 99.4 | ABHD5 PLIN5 conf 61.8 | HNF4 counter 59.0 | NOD2 RIPK2 conf 31.0 | BLA counter-2 inactive
CN(C)CCCN(C(=O)CCOc1ccccc1)c1nc2c(F)cccc2s1	TLR9-MyD88 inh 21.8, ABHD5 PLIN5 PPI 28.5, NOD2 RIPK2 PPI 48.2, Dynein cargo inh -7.86 | Dynein inh conf active | TLR9-MyD88 conf inactive | BLA counter-1 inactive | TLR9 CHO tox 67.5 | ABHD5 PLIN5 conf inactive | HNF4 counter 92.0 | NOD2 RIPK2 conf 27.3 | BLA counter-2 inactive
Cc1ccc(S(=O)(=O)Nc2ccc(O)c(Sc3ncn[nH]3)c2)cc1	none
